In test [1] the test system is Acinetobacter baumannii. Kind of test: Synergistic antibacterial activity against Acinetobacter baumannii ATCC 17978 assessed as rifampicin MIC at <=0.25 times MIC incubated for overnight by microbroth dilution checkerboard assay. The format is functional. In a few lines: (§1)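 Checkerboard microdilution under MIC conditions (TSB, overnight, 37 °C). Two-fold series of each agent were combined on one plate before bacteria were added, and single-agent MICs were measured on the same plate. FIC = sum of combination MIC/alone MIC for each agent, taken from the most synergistic well. Three independent repeats, mean ± SD. ≤0.5 was taken as strong synergy and 0.5–<1 as weak.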
(In general: In broth dilution the organism is exposed to a series of concentrations in liquid medium.)

Test [2] deals with Acinetobacter baumannii. Kind of test: Synergistic antibacterial activity against Acinetobacter baumannii AYE assessed as rifampicin MIC at <=0.25 times MIC incubated for overnight by microbroth dilution checkerboard assay. The class given is functional. In a few lines:
as §1

The subject of test [3] is Acinetobacter baumannii. Nature of the test: Synergistic antibacterial activity against Acinetobacter baumannii ATCC 17978 assessed as fold change in rifampicin MIC at <=0.25 times MIC incubated for overnight by microbroth dilution checkerboard assay relative to rifampicin alone. The class given is functional. In a few lines: as §1
In test [4] the test system is Klebsiella pneumoniae. Nature of the test: Synergistic antibacterial activity against Klebsiella pneumoniae NCTC 13368 assessed as rifampicin MIC at <=0.25 times MIC incubated for overnight by microbroth dilution checkerboard assay. The class given is functional. A digest of the protocol: as §1
Test [5] deals with Pseudomonas aeruginosa. Nature of the test: Synergistic antibacterial activity against Pseudomonas aeruginosa PAO1 assessed as rifampicin MIC at <=0.25 times MIC incubated for overnight by microbroth dilution checkerboard assay. The class given is functional. A digest of the protocol:
(§2)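 Checkerboard microdilution in Tryptic Soy Broth, run like the MIC assay. Overnight TSB cultures were back-diluted to OD 0.01 and added 1:1 to the combined two-fold series of both agents, then incubated overnight at 37 °C. Growth/no-growth was called at <0.1 OD600. MICs alone were read on the same plates. FIC index came from the most synergistic well; three independent repeats, mean ± SD.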

The subject of test [6] is Acinetobacter baumannii. Kind of test: Synergistic antibacterial activity against Acinetobacter baumannii AYE assessed as fold change in rifampicin MIC at <=0.25 times MIC incubated for overnight by microbroth dilution checkerboard assay relative to rifampicin alone. The format is functional. In a few lines: as §1
Test [7] relates to Klebsiella pneumoniae. Nature of the test: Synergistic antibacterial activity against Klebsiella pneumoniae NCTC 13368 assessed as fold change in rifampicin MIC at <=0.25 times MIC incubated for overnight by microbroth dilution checkerboard assay relative to rifampicin alone. The format is functional. In a few lines:
(§3)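 Checkerboard run under the MIC conditions (TSB, overnight, 37 °C). Antibiotic and lipoguanidine 2-fold series were combined on one plate before bacteria were added. Growth/no-growth was scored as for the MIC (<0.1 OD600). Single-agent MICs were measured on the same plates. Three independent repeats were done.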

For test [8], the system named is Pseudomonas aeruginosa. Kind of test: Synergistic antibacterial activity against Pseudomonas aeruginosa NCTC 13437 assessed as rifampicin MIC at <=0.25 times MIC incubated for overnight by microbroth dilution checkerboard assay. The format is functional. In a few lines:
as §2

The test system of test [9] is Escherichia coli. Nature of the test: Synergistic antibacterial activity against Escherichia coli NCTC 12923 assessed as fold change in rifampicin MIC at <=0.25 times MIC incubated for overnight by microbroth dilution checkerboard assay relative to rifampicin alone. The class given is functional. In a few lines:
as §1

Test [10] relates to Pseudomonas aeruginosa. Nature of the test: Synergistic antibacterial activity against Pseudomonas aeruginosa NCTC 13437 assessed as fold change in rifampicin MIC at <=0.25 times MIC incubated for overnight by microbroth dilution checkerboard assay relative to rifampicin alone. The class given is functional. A digest of the protocol: as §2
In test [11] the test system is Escherichia coli. Nature of the test: Synergistic antibacterial activity against Escherichia coli NCTC 12923 assessed as rifampicin MIC at <=0.25 times MIC incubated for overnight by microbroth dilution checkerboard assay. The class given is functional. A digest of the protocol: as §1
The subject of test [12] is Klebsiella pneumoniae. Kind of test: Synergistic antibacterial activity against […] Klebsiella pneumoniae M6 assessed as rifampicin MIC at <=0.25 times MIC incubated for overnight by microbroth dilution checkerboard assay. The format is functional. In a few lines:
as §3

Test [13] has as its system Pseudomonas aeruginosa. Kind of test: Synergistic antibacterial activity against Pseudomonas aeruginosa PAO1 assessed as fold change in rifampicin MIC at <=0.25 times MIC incubated for overnight by microbroth dilution checkerboard assay relative to rifampicin alone. The format is functional. A digest of the protocol: as §2
Test [14] relates to Escherichia coli. Kind of test: Antibacterial activity against Escherichia coli NCTC 12923 assessed as bacterial growth inhibition incubated for overnight by microbroth dilution method. The format is functional. A digest of the protocol:
(§4)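 Broth microdilution in Tryptic Soy Broth. DMSO stocks were diluted in TSB as 2-fold series. Overnight TSB cultures were back-diluted to OD 0.01 and mixed 1:1 with compound. Incubation was overnight at 37 °C. MIC was the lowest concentration without visible growth (<0.1 OD600). DMSO vehicle was checked at equivalent concentrations.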

Test [15] concerns Acinetobacter baumannii. Nature of the test: Antibacterial activity against Acinetobacter baumannii AYE assessed as bacterial growth inhibition incubated for overnight by microbroth dilution method. The class given is functional. In a few lines:
as §4

The subject of test [16] is Klebsiella pneumoniae. Kind of test: Antibacterial activity against ESBL Klebsiella pneumoniae NCTC 13368 assessed as bacterial growth inhibition incubated for overnight by microbroth dilution method.
In test [17] the test system is Acinetobacter baumannii. Kind of test: Antibacterial activity against Acinetobacter baumannii ATCC 17978 assessed as bacterial growth inhibition incubated for overnight by microbroth dilution method. The class given is functional. A digest of the protocol: as §4

SMILES strings stand for the structures. Converted amounts (≈) assume the structure as drawn.

Turning to `CCCCCCCC/C=C\CCCCCCCCNC(=N)NCCCCCCCCCC`, the minimal inhibitory concentration (MIC) in the test on Acinetobacter baumannii [1] turned out to be 8 µg/mL; in the test with Acinetobacter baumannii [2] it was 32 µg/mL; with Klebsiella pneumoniae [4], 128 µg/mL; in the test with Pseudomonas aeruginosa [5], 64 µg/mL; in the test on Pseudomonas aeruginosa [8], 64 µg/mL; in the test on Escherichia coli [11] it was 32 µg/mL. Further, the minimum inhibitory concentration (MIC) with Klebsiella pneumoniae [12] turned out to be 64 µg/mL. The “fold change (FC)” value in the test with Acinetobacter baumannii [3], in the test with Acinetobacter baumannii [6], in the test on Klebsiella pneumoniae [7], with Escherichia coli [9], with Pseudomonas aeruginosa [10] and in the test with Pseudomonas aeruginosa [13] was 0 in each case.

`CCCCCCCCCCCC(=O)NCCCC`: the MIC in the test on Acinetobacter baumannii [1] stood at 4 µg/mL; in the test on Acinetobacter baumannii [2] it was 16 µg/mL; in the test on Klebsiella pneumoniae [4] it was 32 µg/mL; in the test on Pseudomonas aeruginosa [5], 32 µg/mL; in the test on Pseudomonas aeruginosa [8] it was 32 µg/mL; with Escherichia coli [11], 32 µg/mL. Besides, the minimum inhibitory concentration (MIC) in the test with Klebsiella pneumoniae [12] came out at 32 µg/mL. Moreover, the “fold change (FC)” value with Acinetobacter baumannii [3], with Acinetobacter baumannii [6], in the test with Klebsiella pneumoniae [7], in the test with Escherichia coli [9], with Pseudomonas aeruginosa [10] and in the test on Pseudomonas aeruginosa [13] was 0 in each case.

In the case of `CCCCCCCCCCNC(=N)NCCCC(=O)O`, the minimum inhibitory concentration (MIC) was found to be 2 µg/mL in the test on Acinetobacter baumannii [1]; 8 µg/mL in the test with Acinetobacter baumannii [2]; 32 µg/mL in the test on Klebsiella pneumoniae [4]; 32 µg/mL in the test on Pseudomonas aeruginosa [5]; 32 µg/mL in the test with Pseudomonas aeruginosa [8]; 32 µg/mL in the test on Escherichia coli [11]. Moreover, the minimal inhibitory concentration (MIC) in the test on Klebsiella pneumoniae [12] is 32 µg/mL. The “fold change (FC)” value in the test on Acinetobacter baumannii [3], in the test on Acinetobacter baumannii [6], in the test on Klebsiella pneumoniae [7], with Escherichia coli [9], with Pseudomonas aeruginosa [10] and in the test with Pseudomonas aeruginosa [13] was 0 throughout.

For `CCCCCCCCCCNC(=N)NCCCCCCCCCC`, the MIC in the test with Escherichia coli [14] was 64 µg/mL (≈ 188 µM); with Acinetobacter baumannii [1], not above 0.125 µg/mL; in the test on Acinetobacter baumannii [15], 16 µg/mL (≈ 47.1 µM); with Acinetobacter baumannii [2], not above 0.125 µg/mL; in the test with Klebsiella pneumoniae [16], 16 µg/mL (≈ 47.1 µM); in the test on Klebsiella pneumoniae [4], 64 µg/mL. The MIC in the test with Pseudomonas aeruginosa [5] turned out to be 64 µg/mL; in the test with Pseudomonas aeruginosa [8] it was 64 µg/mL; in the test with Escherichia coli [11], 8 µg/mL; with Acinetobacter baumannii [17] it was 32 µg/mL (≈ 94.2 µM); in the test on Klebsiella pneumoniae [12], 32 µg/mL. The “fold change (FC)” value was “>=4” with Acinetobacter baumannii [3]; “>=4” in the test with Acinetobacter baumannii [6]; 0 in the test with Klebsiella pneumoniae [7]; 0 with Escherichia coli [9]; 0 with Pseudomonas aeruginosa [10]; 0 in the test with Pseudomonas aeruginosa [13].

Regarding `CCCCCCCCCCCC(=O)NCCCCN`, the minimal inhibitory concentration (MIC) turned out to be 4 µg/mL in the test with Acinetobacter baumannii [1]; 32 µg/mL in the test on Acinetobacter baumannii [2]; 128 µg/mL in the test on Klebsiella pneumoniae [4]; 64 µg/mL in the test with Pseudomonas aeruginosa [5]; 32 µg/mL in the test with Pseudomonas aeruginosa [8]; 32 µg/mL with Escherichia coli [11]. Moreover, the MIC in the test with Klebsiella pneumoniae [12] worked out at 32 µg/mL. In addition, the “fold change (FC)” value in the test with Acinetobacter baumannii [3], in the test with Acinetobacter baumannii [6], in the test on Klebsiella pneumoniae [7], in the test with Escherichia coli [9], in the test with Pseudomonas aeruginosa [10] and in the test with Pseudomonas aeruginosa [13] was 0 each time.

As to `CCCCCCCCCCNC(=N)NCCCC`, the MIC in the test on Escherichia coli [14] was 16 µg/mL (≈ 62.6 µM); in the test on Acinetobacter baumannii [1], not above 0.125 µg/mL; in the test on Acinetobacter baumannii [15], 16 µg/mL (≈ 62.6 µM); with Acinetobacter baumannii [2] it was not above 0.125 µg/mL; in the test on Klebsiella pneumoniae [16], 16 µg/mL (≈ 62.6 µM); with Klebsiella pneumoniae [4] it was not above 0.125 µg/mL. In addition, the MIC in the test on Pseudomonas aeruginosa [5] is 16 µg/mL; in the test with Pseudomonas aeruginosa [8] it was 16 µg/mL; in the test with Escherichia coli [11], not above 0.125 µg/mL; in the test on Acinetobacter baumannii [17] it was 16 µg/mL (≈ 62.6 µM); in the test with Klebsiella pneumoniae [12], not above 0.125 µg/mL. For the same compound, the “fold change (FC)” value is on record as “>=4” in the test with Acinetobacter baumannii [3]; “>=4” with Acinetobacter baumannii [6]; “>=4” with Klebsiella pneumoniae [7]; “>=4” with Escherichia coli [9]; 0 with Pseudomonas aeruginosa [10]; 0 in the test with Pseudomonas aeruginosa [13].

Broadly, the MIC is the least concentration at which growth counts as inhibited.

The values are drawn from ChEMBL document CHEMBL5357066, “Development of Novel Membrane Disrupting Lipoguanidine Compounds Sensitizing Gram-Negative Bacteria to Antibiotics” (ACS Med Chem Lett, 2024).
